The source of these data is ChEMBL document CHEMBL2163260, “Synthesis and biological evaluation of antifungal derivatives of enfumafungin as orally bioavailable inhibitors of β-1,3-glucan synthase” (Bioorg Med Chem Lett, 2012).

The subject of data set [1] is Candida albicans. The experiment in a line: Antifungal activity against Candida albicans MY1055 infected in DBA/2 mouse assessed as reduction in kidney fungal burden measured per gram of tissue at 25 mg/kg, po bid for 2 days post infection measured after 4 days relative to sham-treated control. The data set is classed as functional. The method, boiled down: (§1)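 DBA/2 mice were given 3.0 × 10^4 CFU of C. albicans MY1055 iv into the lateral tail vein in 0.2 mL. Dosing ip or po, bid for 2 days, began 15–30 min after challenge, with a sham-treated control for each route and diluent. At day 4, paired kidneys (4–5 mice/group) were homogenized in saline, serially diluted and plated on SD agar (35 °C, 30–48 h). Mean CFU/g was compared with sham.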

Data set [2] deals with Candida albicans. The experiment in a line: Antifungal activity against Candida albicans MY1055 infected in DBA/2 mouse assessed as reduction in kidney fungal burden measured per gram of tissue at 12.5 mg/kg, ip bid for 2 days post infection measured after 4 days relative to sham-treated control. It is filed as functional. The note with it: route intraperitoneal. The method, boiled down: as §1

For data set [3], the system named is Candida albicans. The experiment in a line: Antifungal activity against Candida albicans. It is filed as functional.
The test system of data set [4] is Candida albicans. The experiment in a line: Antifungal activity against Candida albicans MY1055 infected in DBA/2 mouse assessed as reduction in kidney fungal burden measured per gram of tissue at 6.25 mg/kg, po bid for 2 days post infection measured after 4 days relative to sham-treated control. The data set is classed as functional. The method, boiled down:
as §1

Data set [5] is described as follows: Inhibition of Candida albicans beta-1,3-glucan synthase assessed as [3H]UDPG incorporation after 60 mins by scintillation counting. The method, boiled down: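 C. albicans glucan synthase was incubated for 60 min at 22 °C in 50 mM HEPES pH 7.5 with 0.5 mM 3H-UDPG (6000–8000 dpm/nmol), 10% glycerol, 1.5 mg/mL BSA, 25 mM KF, 1 mM EDTA and GTP-γ-S. Enzyme was set to give 3–6 nmol incorporation. Compounds were added as threefold DMSO dilutions. The reaction was stopped with 20% TCA and chilled, and glucan was collected on GF/C filters, water-washed and scintillation counted.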

In data set [6] the test system is Candida albicans. The experiment in a line: Antifungal activity against Candida albicans MY1055 infected in DBA/2 mouse assessed as reduction in kidney fungal burden measured per gram of tissue at 12.5 mg/kg, po bid for 2 days post infection measured after 4 days relative to sham-treated control. It is filed as functional. The method, boiled down:
as §1

Data set [7] in a line: Clearance in po dosed mouse. The conditions noted are these: in vivo. It is filed as ADME, organism-based.
A short description of data set [8]: Oral bioavailability in mouse. The data set is classed as ADME, organism-based. The conditions noted are these: in vivo.
For another data set, the system named is Mus musculus. In words: Dose normalised AUC in po dosed mouse. It is filed as ADME, organism-based. The note with it: in vivo.
The nature of data set [9]: Inhibition of Candida albicans MY1055 beta-1,3-glucan synthase assessed as [3H]UDPG incorporation after 60 mins.
For data set [10], the system named is Candida albicans. The experiment in a line: Antifungal activity against Candida albicans MY1055 after 24 hrs by NCCLS microdilution method. The conditions noted are these: MY1055, 24 h. It is filed as functional.

Values after ≈ are worked out from the molar mass of the structure shown.

With `CC(C)[C@@H](C)[C@@]1(C)CC[C@]2(C)[C@H]3CC[C@@H]4[C@@]5(COC[C@@]4(C)[C@@H](OC[C@@]4(C)CCCN4C)[C@H](n4ncnc4-c4ccncc4)C5)C3=CC[C@@]2(C)[C@@H]1C(=O)O`, the deltalog10CFU in the data set on Candida albicans [1] is reported as -2; in the data set with Candida albicans [2], -1.8; in the data set with Candida albicans [4], -0.9; in the data set with Candida albicans [6] it was -1.4. Besides, the MIC against Candida albicans [3] came to 0.125 µg/mL (≈ 0.172 µM). Besides, the 50% inhibitory concentration (IC50) in data set [5] worked out at 0.0064 µg/mL (≈ 0.00879 µM).

For `CN[C@@](C)(CO[C@H]1[C@H](n2ncnc2-c2ccncc2)C[C@@]23COC[C@]1(C)[C@@H]2CC[C@H]1C3=CC[C@@]2(C)[C@H](C(=O)O)[C@@](C)([C@H](C)C(C)C)CC[C@]12C)C(C)(C)C`, the deltalog10CFU in the data set on Candida albicans [1] is -4.25; in the data set on Candida albicans [2] it was -4.37; in the data set on Candida albicans [4] it was -2.72; in the data set on Candida albicans [6], -3.88. In data set [7], this compound registered a clearance of 16 mL/min/kg. This compound displayed a bioavailability in data set [8] of 42%. This compound also showed an AUC/dose in the data set on Mus musculus of 0.62 µM·kg·h/mg. In the data set with Candida albicans [3], this compound came in with an MIC of 0.03 µg/mL (≈ 0.0403 µM). Moreover, the IC50 in [5] is 0.002 µg/mL (≈ 0.00269 µM).

Turning to `CC(C)[C@@H](C)[C@@]1(C)CC[C@]2(C)[C@H]3CC[C@@H]4[C@@]5(COC[C@@]4(C)[C@@H](OC[C@@]4(C)CCCN4)[C@H](n4ncnc4-c4ccncc4)C5)C3=CC[C@@]2(C)[C@@H]1C(=O)O`, the deltalog10CFU is on record as -2.16 in the data set on Candida albicans [1] and -2.83 with Candida albicans [2]. For the same compound, the clearance in data set [7] amounted to 19.2 mL/min/kg. This compound came in with a bioavailability in [8] of 4.7%. The compound further had an AUC/dose with Mus musculus of 0.06 µM·kg·h/mg. The compound further showed an MIC in the data set with Candida albicans [3] of 0.125 µg/mL (≈ 0.175 µM). Also, in data set [5], the IC50 was 0.004 µg/mL (≈ 0.0056 µM).

`CC(C)[C@@H](C)[C@@]1(C)CC[C@]2(C)[C@H]3CC[C@@H]4[C@@]5(COC[C@@]4(C)[C@@H](OC[C@H]4CCCN4C)[C@H](n4ncnc4-c4ccncc4)C5)C3=CC[C@@]2(C)[C@@H]1C(=O)O`: the deltalog10CFU with Candida albicans [1] was -1.14; in the data set on Candida albicans [2] it was -1.84; in the data set with Candida albicans [4], -1.22; in the data set with Candida albicans [6], -0.9. The same compound registered a clearance in data set [7] of 13.1 mL/min/kg. Moreover, the bioavailability in [8] was 23%. The same compound registered an AUC/dose in the data set on Mus musculus of 0.06 µM·kg·h/mg. In addition, the MIC in the data set on Candida albicans [3] was 0.5 µg/mL (≈ 0.7 µM). In addition, the IC50 in [5] stood at 0.019 µg/mL (≈ 0.0266 µM).

As to `CC(C)[C@@H](C)[C@@]1(C)CC[C@]2(C)[C@H]3CC[C@@H]4[C@@]5(COC[C@@]4(C)[C@@H](OC[C@H]4CCCN4)[C@H](n4ncnc4-c4ccncc4)C5)C3=CC[C@@]2(C)[C@@H]1C(=O)O`, the deltalog10CFU in the data set with Candida albicans [1] was -2.09; with Candida albicans [2], -1.69; with Candida albicans [4], -0.27; with Candida albicans [6], -1.81. The clearance in data set [7] came to 16.3 mL/min/kg. The compound also registered a bioavailability in data set [8] of 1.7%. The same compound displayed an AUC/dose in the data set on Mus musculus of 0.03 µM·kg·h/mg. In the data set with Candida albicans [3], this compound came in with an MIC of 0.5 µg/mL (≈ 0.714 µM). The IC50 in [5] was found to be 0.022 µg/mL (≈ 0.0314 µM).

The compound `CC(C)[C@@H](C)[C@@]1(C)CC[C@]2(C)[C@H]3CC[C@@H]4[C@@]5(COC[C@@]4(C)[C@@H](OC[C@@H]4CCCN4C)[C@H](n4ncnc4-c4ccncc4)C5)C3=CC[C@@]2(C)[C@@H]1C(=O)O` returned an MIC against Candida albicans [3] of 1 µg/mL (≈ 1.4 µM). Further, in data set [5], the IC50 came to 0.061 µg/mL (≈ 0.0854 µM).

With `CC(C)[C@@H](C)[C@@]1(C)CC[C@]2(C)[C@H]3CC[C@@H]4[C@@]5(COC[C@@]4(C)[C@@H](OC[C@@H]4CCCN4)[C@H](n4ncnc4-c4ccncc4)C5)C3=CC[C@@]2(C)[C@@H]1C(=O)O`, the deltalog10CFU was -1.32 in the data set on Candida albicans [1], -2.18 in the data set on Candida albicans [2], -0.4 in the data set with Candida albicans [4] and -0.26 with Candida albicans [6]. This compound also gave an MIC in the data set with Candida albicans [3] of 1 µg/mL (≈ 1.43 µM). The IC50 in data set [5] came to 0.018 µg/mL (≈ 0.0257 µM).

`CC(=O)O[C@@H]1C[C@]23C4=CC[C@@]5(C)[C@H](C(=O)O)[C@@](C)([C@H](C)C(C)C)CC[C@]5(C)[C@H]4CC[C@H]2[C@@](C)(COC3O)[C@H]1O[C@@H]1O[C@H](CO)[C@@H](O)[C@H](O)[C@H]1O` (stereo not given in full) [ENFUMAFUNGIN]: the IC50 in [9] amounted to 0.05 µg/mL (≈ 0.0705 µM). The compound also showed a minimal inhibitory concentration (MIC) in the data set on Candida albicans [10] of 0.2 µg/mL (≈ 0.282 µM).
